Experimental data reported in ChEMBL document CHEMBL3992497, “Synthesis, structure-activity relationships and biological evaluation of 7-phenyl-pyrroloquinolinone 3-amide derivatives as potent antimitotic agents” (Eur J Med Chem, 2017).
Calls of active or inactive are those of the source. The rule behind the calls is not given here.

Tests used:
[1] = system: HL-60; test: Antiproliferative activity against human HL60 cells after 72 hrs by MTT assay; assay type: functional; conditions: HL-60, 72 h
Method in brief: (§1)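 Compounds from 10 mM DMSO stocks. Cells seeded at 8 × 10^3 per well and held 18 h at 37 °C in humidified 5% CO2. Medium was then replaced with fresh medium holding graded compound concentrations, in triplicate, for 72 h at 37 °C. Viability was read by MTT. GI50 is the concentration giving 50% inhibition of proliferation. Mean ± SE of ≥3 independent dose-response experiments.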

[2] = system: CCRF-CEM; test: Antiproliferative activity against human CCRF-CEM cells after 72 hrs by MTT assay; assay type: functional; method in brief: as §1
[3] = system: RS4-11; test: Antiproliferative activity against human RS4:11 cells after 72 hrs by MTT assay; assay type: functional; conditions: RS4-11, 72 h; method in brief: as §1
[4] = system: Jurkat; test: Antiproliferative activity against human Jurkat cells after 72 hrs by MTT assay; assay type: functional; method in brief: as §1
[5] = system: SEM cells; test: Antiproliferative activity against human SEM cells after 72 hrs by MTT assay; assay type: functional; method in brief: as §1
[6] = system: MV4-11; test: Antiproliferative activity against human MV4-11 cells after 72 hrs by MTT assay; assay type: functional; conditions: MV4-11, 72 h; method in brief: as §1
[7] = system: THP-1; test: Antiproliferative activity against human THP1 cells after 72 hrs by MTT assay; assay type: functional; conditions: THP-1, 72 h; method in brief: as §1
[8] = system: HeLa; test: Antiproliferative activity against human HeLa cells after 72 hrs by MTT assay; assay type: functional; method in brief: as §1
[9] = system: A549; test: Antiproliferative activity against human A549 cells after 72 hrs by MTT assay; assay type: functional; conditions: A549, 72 h; method in brief: as §1
[10] = system: HT-29; test: Antiproliferative activity against human HT-29 cells after 72 hrs by MTT assay; assay type: functional; conditions: HT-29, 72 h; method in brief: as §1
[11] = system: MCF7; test: Antiproliferative activity against human MCF7 cells after 72 hrs by MTT assay; assay type: functional; conditions: MCF7, 72 h; method in brief: as §1
[12] = Inhibition of bovine brain tubulin assembly preincubated for 20 mins followed by GTP addition by turbidometric method; design: species or system Bos taurus
Method in brief: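 Varying compound concentrations pre-incubated with 10 μM bovine brain tubulin in glutamate buffer at 30 °C, then chilled to 0 °C. GTP added to 0.4 mM final, mixture warmed to 30 °C, turbidity followed at 350 nm.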

[13] = organism: Bos taurus; test: Inhibition of [3H]colchicine binding to bovine brain tubulin at 5 uM relative to control
Method in brief: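 Reaction mixtures held 1 μM tubulin, 5 μM [3H]colchicine and 5 μM test compound. Inhibition of bound radiolabel measured relative to control.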

[14] = system: Liver; test: Drug level in human liver microsomes treated with 3-Benzoyl-7-phenyl-6H-pyrrolo[3,2-f]quinolin-9-one at 10 uM after 60 mins by fluorescence based HPLC analysis; assay type: ADME, microsome; conditions: 1 h
Method in brief: (§2)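 Compound at 10 μM final in 0.1 M KH2PO4 pH 7.4 with 1.0 mg/mL pooled mixed-gender human liver microsomes, without or with 1 mM NADPH; buffer-only controls. Started with microsomes after 3-min equilibration and run at 37 °C for 0–60 min. Stopped with ice-cold acetonitrile, centrifuged, supernatant run on C18 HPLC with fluorescence detection (ex 344/em 493 nm). % remaining from peak area versus 0 min. Mean ± SD, n = 3–4.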

[15] = system: PBL; test: Antiproliferative activity against human PBL after 72 hrs by MTT assay; assay type: cell-based
Method in brief: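 PBL from healthy donors separated on a Lymphoprep gradient, washed, and held overnight at 1.0 × 10^6 cells/mL in RPMI-1640 with 10% FBS. Non-adherent resting cells resuspended at 5 × 10^5 cells/mL without PHA. Graded compound concentrations for 72 h, then MTT. Mean ± SEM of three separate experiments.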

[16] = system: HeLa; test: Cell cycle arrest in human HeLa cells assessed as accumulation at G2/M phase at 100 nM after 24 hrs by propidium iodide staining based flow cytometry relative to control; assay type: functional
Method in brief: (§3)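 5 × 10^5 cells exposed to varying compound concentrations for 24 h. Cells collected, fixed in ice-cold 70% ethanol, and lysed in buffer with RNase A and 0.1% Triton X-100. PI-stained, then analysed by flow cytometry for phase distribution from DNA histograms. Mean of two independent experiments.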

[17] = system: Jurkat; test: Cell cycle arrest in human Jurkat cells assessed as accumulation at G2/M phase at 100 nM after 24 hrs by propidium iodide staining based flow cytometry relative to control; assay type: functional; method in brief: as §3
[18] = system: HeLa; test: Cell cycle arrest in human HeLa cells assessed as reduction in S phase at 50 to 100 nM after 24 hrs by propidium iodide staining based flow cytometry relative to control; assay type: functional; method in brief: as §3
[19] = system: HeLa; test: Cell cycle arrest in human HeLa cells assessed as reduction in G1 phase at 50 to 100 nM after 24 hrs by propidium iodide staining based flow cytometry relative to control; assay type: functional; method in brief: as §3
[20] = system: HeLa; test: Cell cycle arrest in human HeLa cells assessed as accumulation at G2/M phase after 24 hrs by propidium iodide staining based flow cytometry; assay type: functional; method in brief: as §3
[21] = system: Jurkat; test: Cell cycle arrest in human Jurkat cells assessed as accumulation at G2/M phase after 24 hrs by propidium iodide staining based flow cytometry; assay type: functional; method in brief: as §3
[22] = system: PBL; test: Antiproliferative activity against phytohematoaglutinin-stimulated human PBL after 72 hrs by MTT assay; assay type: cell-based
Method in brief: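 Donor PBL isolated on a Lymphoprep gradient and rested overnight in RPMI-1640 with 10% FBS. Non-adherent cells resuspended at 5 × 10^5 cells/mL in growth medium with 2.5 μg/mL PHA. Graded compound concentrations added; viability by MTT at 72 h. Mean ± SEM of three separate experiments.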

[23] = Selectivity index, ratio of IC50 for phytohematoaglutinin-stimulated human PBL to GI50 for human CCRF-CEM cells
Method in brief: (§4)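 Ratio of two 72 h MTT viability values. Healthy-donor PBL were isolated on a density gradient, rested overnight, then seeded as non-adherent cells at 5 × 10^5 cells/mL with 2.5 μg/mL PHA and exposed to graded compound concentrations. Leukemia cells were grown in RPMI-1640 with 10% FBS, seeded at 8 × 10^3 cells/well, pre-incubated 18 h at 37 °C, and dosed in triplicate.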

[24] = Selectivity index, ratio of IC50 for phytohematoaglutinin-stimulated human PBL to GI50 for human Jurkat cells; method in brief: as §4
[25] = system: HeLa; test: Induction of ROS generation in human HeLa cells at 10 to 100 nM after 24 to 48 hrs by H2-DCFDA staining based flow cytometry; assay type: functional, cell-based
Method in brief: (§5)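 Cells exposed for 24 or 48 h at the indicated concentrations, then loaded with H2-DCFDA. ROS read as oxidised DCF fluorescence by flow cytometry. Mean ± SEM of three independent experiments.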

[26] = system: Jurkat; test: Induction of ROS generation in human Jurkat cells at 10 to 100 nM after 24 to 48 hrs by H2-DCFDA staining based flow cytometry; assay type: functional, cell-based; method in brief: as §5
[27] = Metabolic stability in human liver microsomes assessed as parent compound remaining at 10 uM after 60 mins by fluorescence based HPLC analysis; assay type: ADME, microsome; conditions: read-out: Stability; method in brief: as §2
[28] = system: Liver; test: Metabolic stability in human liver microsomes at 10 uM after 60 mins in presence of NADPH by fluorescence based HPLC analysis; assay type: ADME, microsome; conditions: 1 h; method in brief: as §2
[29] = system: Liver; test: Drug metabolism in human liver microsomes assessed as 7-phenyl-3H-pyrrolo[3,2-f]quinolin-9(6H)-one formation at 10 uM after 60 mins by fluorescence based HPLC analysis; assay type: ADME, microsome; conditions: 1 h; method in brief: as §2
[30] = system: HeLa; test: Cell cycle arrest in human HeLa cells assessed as accumulation at G2/M phase at 50 to 100 nM after 24 hrs by propidium iodide staining based flow cytometry; assay type: functional; method in brief: as §3
[31] = system: Jurkat; test: Cell cycle arrest in human Jurkat cells assessed as accumulation at G2/M phase at 50 to 100 nM after 24 hrs by propidium iodide staining based flow cytometry; assay type: functional; method in brief: as §3

GI50 [1] [µM] | GI50 [2] [µM] | GI50 [3] [µM] | GI50 [4] [µM] | GI50 [6] [µM] | GI50 [7] [µM] | GI50 [8] [µM] | GI50 [9] [µM] | GI50 [10] [µM] | GI50 [11] [µM] | IC50 [12] [µM] | inhibition [13] [%] | Compound | GI50 [5] [µM] | also measured
0.002 | 0.017 | 0.0001 | 0.0003 | 0.019 | 0.074 | 0.0016 | 0.009 | 0.001 | 0.005 |  |  | O=C(C1CC1)n1ccc2c3c(=O)cc(-c4ccccc4)[nH]c3ccc21 | 0.0004 | 
2.64 | 1.04 | 0.256 | 1.34 | 1.54 | 2.17 | 0.331 | 0.918 | 1.59 | 1.11 |  |  | O=C(c1ccccc1)N1CCc2c1ccc1[nH]c(-c3ccccc3)cc(=O)c21 | 0.918 | 
0.155 | 0.092 | 0.027 | 0.145 | 0.085 | 0.066 | 0.212 | 0.171 | 0.255 | 0.096 | 2.2 | 18 | O=C(NC1CC1)n1ccc2c3c(=O)cc(-c4ccccc4)[nH]c3ccc21 | 0.011 | 
 |  |  |  |  |  |  |  |  |  |  |  | O=c1cc(-c2ccccc2)[nH]c2ccc3[nH]ccc3c12 |  | Drug metabolism [14]: Metabolite_Detected
3.74 | 0.818 | 0.132 | 2.32 | 1.98 | 2.32 | 1.45 | 3.56 | 5.44 | 6.32 |  |  | O=C(c1ccccc1)N1CCc2cc3[nH]c(-c4ccccc4)cc(=O)c3cc21 | 1.66 | 
1.62 | 0.435 | 0.211 | 0.256 | 0.356 | 0.846 | 0.373 | 0.541 | 0.255 | 0.475 |  |  | O=c1cc(-c2ccccc2)[nH]c2ccc3c(c12)CCN3S(=O)(=O)c1ccc(C(F)(F)F)cc1 | 0.336 | 
0.291 | 0.235 | 0.035 | 0.372 | 0.352 | 0.071 | 0.563 | 0.451 | 0.623 | 0.521 |  |  | CS(=O)(=O)N1CCc2c1ccc1[nH]c(-c3ccccc3)cc(=O)c21 | 0.271 | 
> 10 | > 10 | > 10 | > 10 | > 10 | > 10 | 7.64 | > 10 | > 10 | > 10 |  |  | CS(=O)(=O)N1CCc2cc3[nH]c(-c4ccccc4)cc(=O)c3cc21 | > 10 | 
0.002 | 0.012 | 0.0003 | 0.016 | 0.002 | 0.005 | 0.0002 | 0.01 | 0.0001 | 0.0002 | 0.89 | 70 | O=C(c1ccccc1)n1ccc2c3c(=O)cc(-c4ccccc4)[nH]c3ccc21 | 0.0009 | IC50 [15]: 28 µM; Activity [16]: >50%; Activity [17]: >50%; Activity [18]: Active; Activity [19]: Active; Activity [20]: Dose-dependent effect; Activity [21]: Dose-dependent effect; IC50 [22]: 15.2 µM; Selectivity Index [23]: 1000 - 2000; Selectivity Index [24]: 1000 - 2000; Activity [25]: Active; Activity [26]: Active; remaining at 1 h, 10 µM [27]: > 60%; Stability [28]: Stable; Drug metabolism [29]: Metabolite_Detected
0.039 | 0.032 | 0.147 | 0.081 | 0.086 | 0.042 | 0.022 | 0.063 | 0.023 | 0.005 | 2.4 | 29 | O=c1cc(-c2ccccc2)[nH]c2ccc3c(ccn3S(=O)(=O)c3ccc(C(F)(F)F)cc3)c12 | 0.033 | 
0.215 | 0.042 | 0.018 | 0.034 | 0.049 | 0.092 | 0.036 | 0.003 | 0.007 | 0.152 | 1.2 | 42 | CS(=O)(=O)n1ccc2c3c(=O)cc(-c4ccccc4)[nH]c3ccc21 | 0.023 | IC50 [15]: > 100 µM; Activity [30]: Active; Activity [31]: Active; IC50 [22]: > 100 µM; Activity [25]: Active; Activity [26]: Active
0.335 | 0.032 | 0.048 | 0.055 | 0.065 | 0.222 | 0.026 | 0.052 | 0.005 | 0.195 | 1.1 | 37 | Cc1ccc(S(=O)(=O)n2ccc3c4c(=O)cc(-c5ccccc5)[nH]c4ccc32)cc1 | 0.033 | 
